# Experimental data as given in ChEMBL document CHEMBL1130181, “Importance of the C-1 substituent in classical cannabinoids to CB2 receptor selectivity: synthesis and characterization of a series of O,2-propano-delta 8-tetrahydrocannabinol analogs” (J Med Chem, 1997).
# pEC50, pKd, pKi: −log10 of the molar value.
# Tests used:
# [1] = species: Mus musculus; assay: Inhibition of electrically-evoked contractions of mouse vas deferens; type: functional
# How it was run: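 Mouse isolated vas deferens; response is drug-induced inhibition of electrically evoked contractions. Drugs mixed with 2 parts Tween 80 by weight and dispersed in 0.9% saline. EC50 with 95% confidence limits from nonlinear regression of log concentration–response curves.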
# [2] = test system: Mus musculus; assay: Rectal temperature in the mouse model, following intravenous administration of the compound(60 mg/kg), in the tail vein.; type: functional
# How it was run: (§1)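 Mice dosed by tail-vein iv injection in 1:1:18 emulphor:ethanol:saline, 0.1 mL/10 g body weight. Tetrad scored for spontaneous activity, tail-flick antinociception, rectal temperature and ring immobility. Values reported as ED50 ± SE from ALLFIT analysis, or as percent effect (temperature change for RT) at the stated dose (mg/kg).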
# [3] = target: Cannabinoid receptor (Homo sapiens) (UniProt P34972+P21554); assay: Ratio of binding affinities in cannabinoid CB1 receptor against cannabinoid CB2 receptor; type: protein assay
# How it was run: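 Ratio of Ki values. CB1 Ki from displacement of 1 nM [3H]CP-55,940 in whole-brain P2 membranes. CB2 Ki from the same radioligand on CHO cells expressing cloned human CB2. Both Ki values from […].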
# [4] = target: Cannabinoid receptor 1 (Rattus norvegicus, UniProt P20272); assay: Binding affinity for cannabinoid receptor 1.
# [5] = species: Mus musculus; assay: Dissociation constant of SR-141716A determined in the presence using mouse vas deferens.; type: functional
# How it was run: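 Mouse isolated vas deferens, electrically evoked contractions; agonist concentration–response curves run with SR-141716A at 31.62 nM or with Tween 80 vehicle. Kd from (x−1)=B/Kd, where x is the dose ratio. Dose ratios and 95% confidence limits by symmetrical (2+2) dose parallel line assay, using agonist concentration pairs on the steepest part of each curve.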
# [6] = test system: Mus musculus; assay: Rectal temperature in the mouse model, following intravenous administration (30 mg/kg), in the tail vein.; type: functional; how it was run: as §1
# [7] = test system: Mus musculus; assay: Rectal temperature in the mouse model, following intravenous administration of the compound, in the tail vein.at the dose (100 mg/kg); type: functional; how it was run: as §1
# Sequence of Cannabinoid receptor (Homo sapiens) (P21554 whole entry, looked up): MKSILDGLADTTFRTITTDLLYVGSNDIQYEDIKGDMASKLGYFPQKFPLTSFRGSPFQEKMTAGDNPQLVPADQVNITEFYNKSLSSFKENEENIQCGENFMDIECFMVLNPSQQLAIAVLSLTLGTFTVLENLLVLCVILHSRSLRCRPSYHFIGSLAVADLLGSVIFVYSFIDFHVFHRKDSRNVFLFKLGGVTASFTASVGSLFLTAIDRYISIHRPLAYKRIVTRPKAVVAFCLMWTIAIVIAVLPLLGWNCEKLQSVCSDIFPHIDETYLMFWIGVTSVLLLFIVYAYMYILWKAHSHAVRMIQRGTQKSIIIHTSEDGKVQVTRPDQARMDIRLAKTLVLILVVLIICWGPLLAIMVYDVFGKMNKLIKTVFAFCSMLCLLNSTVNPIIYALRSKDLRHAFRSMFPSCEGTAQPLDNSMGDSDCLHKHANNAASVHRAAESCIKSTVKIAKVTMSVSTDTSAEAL
# Sequence of Cannabinoid receptor (Homo sapiens) (P34972 whole entry, looked up): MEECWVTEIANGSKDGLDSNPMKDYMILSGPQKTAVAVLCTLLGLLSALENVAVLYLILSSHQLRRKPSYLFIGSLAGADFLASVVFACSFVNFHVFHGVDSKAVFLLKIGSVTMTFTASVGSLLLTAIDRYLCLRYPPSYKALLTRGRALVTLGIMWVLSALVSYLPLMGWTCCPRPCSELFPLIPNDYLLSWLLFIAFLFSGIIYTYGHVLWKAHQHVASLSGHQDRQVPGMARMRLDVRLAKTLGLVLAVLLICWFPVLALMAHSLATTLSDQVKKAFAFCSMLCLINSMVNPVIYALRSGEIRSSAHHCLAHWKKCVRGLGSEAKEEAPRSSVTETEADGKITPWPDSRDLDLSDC
# Sequence of Cannabinoid receptor 1 (P20272 whole entry): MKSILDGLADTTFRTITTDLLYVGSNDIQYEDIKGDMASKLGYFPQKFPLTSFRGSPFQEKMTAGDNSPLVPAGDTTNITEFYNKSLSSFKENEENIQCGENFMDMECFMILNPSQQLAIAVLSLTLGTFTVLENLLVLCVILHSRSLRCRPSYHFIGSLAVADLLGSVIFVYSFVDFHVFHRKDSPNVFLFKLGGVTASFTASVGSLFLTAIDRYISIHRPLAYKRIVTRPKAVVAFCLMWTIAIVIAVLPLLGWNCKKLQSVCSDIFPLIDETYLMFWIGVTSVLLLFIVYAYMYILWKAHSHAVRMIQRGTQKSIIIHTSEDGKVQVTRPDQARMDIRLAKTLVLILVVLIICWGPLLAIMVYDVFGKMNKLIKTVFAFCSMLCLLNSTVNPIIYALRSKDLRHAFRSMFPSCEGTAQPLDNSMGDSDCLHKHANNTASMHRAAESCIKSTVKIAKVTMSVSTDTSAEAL
Compound,pEC50 [1],Temperature [2],Ratio [3],pKi [4],pKd [5],Temperature [6],Temperature [7]
CCCCCc1cc2c(c3c1CCCO3)C1CC(=O)CC[C@H]1C(C)(C)O2 (stereo partly drawn),8.14,-2.9 °C,3.9,7.05,8.76,–,–
C=C1CC[C@@H]2C(C1)c1c(cc(CCCCC)c3c1OCCC3)OC2(C)C (stereo partly drawn),7.54,–,4.4,–,8.60,-3.6 °C,–
CCCCCc1cc2c(c3c1CCCO3)C1C[C@@H](O)CC[C@H]1C(C)(C)O2 (stereo partly drawn),7.08,–,–,–,8.78,–,–
CCCCCc1cc2c(c3c1CCCO3)C1CC=CC[C@H]1C(C)(C)O2 (stereo partly drawn),7.78,–,2.8,6.44,8.53,–,-1.2 °C
CCCCCc1cc2c(c3c1CCCO3)C1C[C@H](O)CC[C@H]1C(C)(C)O2 (stereo partly drawn),8.08,–,–,–,8.78,–,–
